Not all results are given here.
HKDC1 activator = HKDC1 hexokinase activators, primary screen, biochemical, fluorescence, uHTS; Q2TB90; recombinant HKDC1, G6PDH/diaphorase resazurin fluorescence; stronger effect = lower value; activity change, negative = activation, % at 20 µM; actives 0.056% (n = 340,000); AID 493187, 2011;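 active = activation of 40% or more at 20 µM, a change of -40% or lower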
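Material – in-house human HKDC1 enzyme, G6PDH and diaphorase coupling enzymes · Input – HKDC1 at 5 µg/mL final · Buffer or medium – pH 8.0 Tris with MgCl2 · Dosing – single compound dose of 20 µM, 1% DMSO final · Incubation – 90 min, room temperature · Technique – resorufin fluorescence from 100 µM resazurin, NADP 1 mM, Ex 525/Em 613 nm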
* marks the source's active call; other numbers are inactive results.

For CCOC(=O)c1c(C)[nH]c(C2=NNC(=NC3CC3)SC2)c1C the results were HKDC1 activator -77*.
For Cc1nc2sc3c(NCc4ccco4)ncnc3c2c2c1COC(C)(C)C2 the results were HKDC1 activator 35.
Screening CC1=NOC(=O)/C1=C\c1ccc(-c2cc(Cl)ccc2Cl)o1 returned HKDC1 activator 57.
`Cc1cc(O)c(-c2cc(O)c(C)cc2O)cc1O` gave HKDC1 activator 45.
Cc1cc(C)n(-c2ccc(NC(=O)C3CCN(Cc4cc(C)c(C)o4)CC3)cc2)n1 was read as HKDC1 activator 41.
For COC1=CC(=O)C(OC)=C(OC)C1=O the results were HKDC1 activator 76.
`COc1cccc(OC)c1-c1nn2c(-c3cc(-c4ccccc4)n[nH]3)nnc2s1` gave HKDC1 activator 44.
For COc1ccc(S(=O)(=O)/N=C2/C=CC(=O)C(C)=C2C)cc1 the results were HKDC1 activator 52.
`Cc1ccccc1Nc1nc(N)nc(CSc2nnc3sc4ccccc4n23)n1` gave HKDC1 activator 36.
For O=C(NN1CCOCC1)c1ccc(Cl)c([N+](=O)[O-])c1 the results were HKDC1 activator 36.
For O=C(O)c1cc(O)c2c(c1)[C@H]([C@H]1c3cc(C(=O)O)cc(O)c3C(=O)c3c(O[C@@H]4O[C@H](CO)[C@@H](O)[C@H](O)[C@H]4O)cccc31)c1cccc(OC3O[C@H](CO)[C@@H](O)[C@H](O)[C@H]3O)c1C2=O (stereo partly specified) the results were HKDC1 activator 87.
For Cc1ccccc1NC1=C/C(=N\S(=O)(=O)c2ccc(C(=O)O)cc2)c2ccccc2C1=O the results were HKDC1 activator 70.
Screening CCOC(=O)Cn1c2ccc(F)cc2c2nc(C)sc21 returned HKDC1 activator -62*.
Cc1ccccc1S(=O)(=O)c1c(C)cc(C)n(CC(C)C)c1=O was read as HKDC1 activator 71.
For COc1ccc(CN2C(=O)c3cccnc3C2O)cc1 (stereo unspecified) the results were HKDC1 activator 41.
For O=S(=O)(Nc1cc(Sc2ncn[nH]2)c(O)c2ccccc12)c1ccccc1 the results were HKDC1 activator 55.
For Cc1cccc(-n2c3nc(=O)[nH]c(=O)c-3cc3cc([N+](=O)[O-])ccc32)c1 the results were HKDC1 activator 42.
Screening CCOP(=O)(c1ccc(N(C)C)cc1)C(O)c1ccc(OC)cc1 (stereo unspecified) returned HKDC1 activator 56.
For O=C1C=CC2(C=C1)O[C@H](Cc1ccccc1)[C@@H](Cc1ccccc1)O2 the results were HKDC1 activator 38.
`COc1ccc(N=C2NN=C(c3ccc4c(c3)OCCO4)CS2)cc1` gave HKDC1 activator -84*.
C[n+]1c2cc(N)ccc2cc2ccc(N)cc21 was read as HKDC1 activator 44.
`O=C(CSc1nnc(CCCN2C(=O)c3cccc4cccc(c34)C2=O)n1-c1ccccc1)N1CCCCC1` gave HKDC1 activator 37.
Screening CC(=NNc1nc2ccccc2o1)c1cc2ccccc2cn1 returned HKDC1 activator -48*.
`CC[n+]1c(/C=C2\Sc3ccccc3N2C)ccc2cccc(C)c21` gave HKDC1 activator -40*.
Screening Cc1onc(-c2ccccc2)c1C(=O)NNC(=S)NC(=O)c1ccc(Br)cc1 returned HKDC1 activator -51*.
`O=C(Nc1ccc(Cl)c(Cl)c1)Nc1nnc(-c2ccncc2)s1` gave HKDC1 activator 41.
Screening Cn1c2ccccc2c(=O)c2c(=O)n(-c3ccccc3)c(C3CCCCC3)nc21 returned HKDC1 activator 43.
Screening O=C(O)c1ccccc1NS(=O)(=O)c1ccc(N/N=C/c2cccc(O)c2O)c([N+](=O)[O-])c1 returned HKDC1 activator 36.
For COC(=O)CCC(=O)OC1(C)C(=O)C2=COC(c3ccc(OC)cc3)=CC2=C(Br)C1=O (stereo unspecified) the results were HKDC1 activator 37.
Screening CC(=O)Oc1cccc2c1C(=O)C1CC=CC(OC(C)=O)C1C2=O (stereo unspecified) returned HKDC1 activator -45*.
`Cc1cc(C)c(S(=O)(=O)/N=C2\C=C(Nc3ccc(C(=O)O)cc3)C(=O)c3ccccc32)c(C)c1` gave HKDC1 activator 41.
Screening COC1=C(C)C(=O)C2=C(C1=O)C1C3CC4=C(C(=O)C(OC)=C(C)C4=O)C(CNC(=O)C(C)=O)N3C(C#N)C(C2)N1C (stereo unspecified) returned HKDC1 activator 60.
For Cc1ccc(SSc2cc(C)ccc2N)c(N)c1 the results were HKDC1 activator -44*.
`O=C(N/N=C/c1ccc(O)cc1O)c1ccc(CN2C(=O)c3cccc4cccc2c34)cc1` gave HKDC1 activator -41*.
`CCCC(=O)NC1=C(Cl)C(=O)c2ccccc2C1=O` gave HKDC1 activator 60.
Screening CSc1nc(N(C)CCO)c2sc3nc(-c4ccco4)c4c(c3c2n1)CCC4 returned HKDC1 activator 47.
Screening O=C(N/N=C/c1ccc(O)cc1O)/C(=C/c1ccccc1)CCO returned HKDC1 activator -40*.
O=C1C=CC(=O)C(C2=C3C(=O)N(CCc4ccccc4)CC(=O)N3CCC2)=C1 was read as HKDC1 activator 63.
O=c1[nH][nH]c2c(N=Cc3ccccc3O)ccc(F)c12 was read as HKDC1 activator 38.
For CC(NC(=O)c1sc2cc([N+](=O)[O-])ccc2c1Cl)C(C)(C)C (stereo unspecified) the results were HKDC1 activator -76*.
Fc1ccc(N=C2NN=C(c3cc(F)ccc3F)CS2)cc1 was read as HKDC1 activator -218*.
For N#CC(C#N)=C1SC(=Nc2ccccc2)C(=Nc2ccccc2)N1c1ccccc1 the results were HKDC1 activator -86*.
For CCc1ccc(S(=O)(=O)/N=C2\C=C(Nc3cccc(C(=O)O)c3)C(=O)c3ccccc32)cc1 the results were HKDC1 activator 53.
For COC(=O)c1cc(=O)n(Cc2ccc(OC)cc2)c(=NCc2ccc(OC)cc2)s1 the results were HKDC1 activator -43*.
Screening Cn1c2ccccc2c(=O)c2c(=O)n(-c3ccc(F)cc3)c(-c3cccs3)nc21 returned HKDC1 activator 68.
For Fc1ccc(F)c(C2=NNC(=Nc3ccccc3F)SC2)c1 the results were HKDC1 activator -143*.
Screening Cc1cc(C)cc(-n2c(N)c(C(=O)Nc3c(C)n(C)n(-c4ccccc4)c3=O)c3nc4ccccc4nc32)c1 returned HKDC1 activator 38.
`COc1ccc(-c2csc(Nc3ccc(S(N)(=O)=O)cc3)n2)cc1` gave HKDC1 activator -42*.
`Cc1ccc(C)c(-n2nnnc2Sc2nnnn2-c2ccccc2)c1` gave HKDC1 activator 47.
Screening Cc1ccc(/C=C/C(=O)c2ccc([N+](=O)[O-])o2)cc1 returned HKDC1 activator 46.
Cc1cc(C)c2c(=O)[nH]cnc2n1 was read as HKDC1 activator 64.
Screening Cc1cc(C)n2nc(SCc3nnc(SCc4ccccc4Cl)s3)nc2n1 returned HKDC1 activator 41.
Screening O=C(Nc1ccc(F)cc1)C(=O)c1c(O)[nH]c2ccc([N+](=O)[O-])cc12 returned HKDC1 activator 42.
Oc1ccc(Br)cc1CNc1cccc2cccnc12 was read as HKDC1 activator 40.
For N=C1N(/N=C/c2ccccc2)C(=Nc2ccccc2)C(=S)N1c1ccccc1 the results were HKDC1 activator -49*.
CN(C)CC1CCC/C(=C\c2ccc(OC(=O)c3ccc(Cl)cc3)cc2)C1=O (stereo unspecified) was read as HKDC1 activator 37.

Assay outcomes from PubChem BioAssay.
